Results as given in ChEMBL document CHEMBL1141100, “Design and synthesis of specific probes for human 5-HT4 receptor dimerization studies” (J Med Chem, 2005).

Experiments:
[1] = target: T1, 5-hydroxytryptamine receptor 4 (Homo sapiens, UniProt Q13639); assay: Percent cAMP production in C6 glial cells expressing human 5-hydroxytryptamine 4 receptor; type: functional, cell-based
Summary of the method: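 Confluent C6 cells stably expressing human 5-HT4(e) receptor were serum-starved 4 h, then preincubated 15 min with 5 mM theophylline and 10 μM pargyline. Compounds (seven concentrations, 10^-10 to 10^-5) and/or 5-HT (1 μM) were added for 15 min at 37 °C. Stopped with 20% perchloric acid, neutralized, and cAMP measured by radioimmunoassay.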

[2] = target: T1, 5-hydroxytryptamine receptor 4; assay: Binding affinity for 5-HT4 receptor using [3H]GR-113808

T1 sequence (Q13639 whole entry): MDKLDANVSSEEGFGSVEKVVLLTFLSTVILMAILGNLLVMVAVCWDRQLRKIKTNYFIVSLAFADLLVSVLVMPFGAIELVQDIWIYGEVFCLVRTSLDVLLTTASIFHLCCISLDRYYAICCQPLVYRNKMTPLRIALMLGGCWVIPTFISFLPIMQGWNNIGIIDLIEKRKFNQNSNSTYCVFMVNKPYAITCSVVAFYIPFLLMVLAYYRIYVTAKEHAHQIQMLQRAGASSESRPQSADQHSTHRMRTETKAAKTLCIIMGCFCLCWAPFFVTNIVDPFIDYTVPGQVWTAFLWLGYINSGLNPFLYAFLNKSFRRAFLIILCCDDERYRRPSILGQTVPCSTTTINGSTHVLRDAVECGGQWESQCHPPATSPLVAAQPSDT

Compound | cAMP [1] | Ki [2]
COc1cc(N)c(Cl)cc1C(=O)OCCN1CCC(CCNC(=O)CCC(=O)NCCC2CCN(CCOC(=O)c3cc(Cl)c(N)cc3OC)CC2)CC1 | 15% | 5 nM
COc1cc(N)c(Cl)cc1C(=O)OCCN1CCC(CNC(=O)CCC(=O)NCC2CCN(CCOC(=O)c3cc(Cl)c(N)cc3OC)CC2)CC1 | 16% | 7 nM
COc1cc(N)c(Cl)cc1C(=O)OCCN1CCC(CCNC(=O)CCCC(=O)NCCC2CCN(CCOC(=O)c3cc(Cl)c(N)cc3OC)CC2)CC1 | 24% | –
COc1cc(N)c(Cl)cc1C(=O)OCCN1CCN(C(=O)CCCCCC(=O)N2CCN(CCOC(=O)c3cc(Cl)c(N)cc3OC)CC2)CC1 | – | 488 nM
COc1cc(N)c(Cl)cc1C(=O)OCCN1CCC(NC(=O)CCC(=O)NC2CCN(CCOC(=O)c3cc(Cl)c(N)cc3OC)CC2)CC1 | 47% | 21 nM
COc1cc(N)c(Cl)cc1C(=O)OCCN1CCC(C(=O)NCCCNC(=O)C2CCN(CCOC(=O)c3cc(Cl)c(N)cc3OC)CC2)CC1 | 13% | 13 nM
COc1cc(N)c(Cl)cc1C(=O)OCCN1CCC(CCNC(=O)CCCCCC(=O)NCCC2CCN(CCOC(=O)c3cc(Cl)c(N)cc3OC)CC2)CC1 | 31% | 11 nM
COc1cc(N)c(Cl)cc1C(=O)OCCN1CCC(NC(=O)CCc2ccc3c(c2)oc2cc(CCC(=O)NC4CCN(CCOC(=O)c5cc(Cl)c(N)cc5OC)CC4)ccc23)CC1 | 23% | 47 nM
COc1cc(N)c(Cl)cc1C(=O)OCCN1CCC(NC(=O)CCCNC(=O)C2CCN(CCOC(=O)c3cc(Cl)c(N)cc3OC)CC2)CC1 | 42% | 31 nM
COc1cc(N)c(Cl)cc1C(=O)OCCN1CCC(NC(=O)CCCCCCCCCCNc2nc(NCCCCCCCCCCC(=O)NC3CCN(CCOC(=O)c4cc(Cl)c(N)cc4OC)CC3)nc(NCc3ccccc3)n2)CC1 | 12% | 113 nM
COc1cc(N)c(Cl)cc1C(=O)OCCN1CCC(NC(=O)CCCC(=O)NC2CCN(CCOC(=O)c3cc(Cl)c(N)cc3OC)CC2)CC1 | 32% | 5 nM
COc1cc(N)c(Cl)cc1C(=O)OCCN1CCC(NC(=O)CCCCCCCCCCN(CCCCCCCCCCC(=O)NC2CCN(CCOC(=O)c3cc(Cl)c(N)cc3OC)CC2)CC(=O)NCC2CCNCC2)CC1 | 10% | 50 nM
COc1cc(N)c(Cl)cc1C(=O)OCCN1CCC(CCNC(=O)CCCCCCCCCCC(=O)NCCC2CCN(CCOC(=O)c3cc(Cl)c(N)cc3OC)CC2)CC1 | 6% | 9 nM
COc1cc(N)c(Cl)cc1C(=O)OCCN1CCC(C(=O)NCCNC(=O)C2CCN(CCOC(=O)c3cc(Cl)c(N)cc3OC)CC2)CC1 | 3% | 37 nM
COc1cc(N)c(Cl)cc1C(=O)OCCN1CCC(NC(=O)CCCCCC(=O)NC2CCN(CCOC(=O)c3cc(Cl)c(N)cc3OC)CC2)CC1 | 26% | 9 nM
COc1cc(N)c(Cl)cc1C(=O)OCCN1CCC(C(=O)NCCOCCOCCNC(=O)C2CCN(CCOC(=O)c3cc(Cl)c(N)cc3OC)CC2)CC1 | 3% | 3 nM

Compound | cAMP [1] | Ki [2]
COc1cc(N)c(Cl)cc1C(=O)OCCN1CCN(C(=O)CCCCCCCCCCC(=O)N2CCN(CCOC(=O)c3cc(Cl)c(N)cc3OC)CC2)CC1 | – | 200 nM
COc1cc(N)c(Cl)cc1C(=O)OCCN1CCCCC1 | 45% | –
COc1cc(N)c(Cl)cc1C(=O)OCCN1CCC(CNC(=O)CCCC(=O)NCC2CCN(CCOC(=O)c3cc(Cl)c(N)cc3OC)CC2)CC1 | 20% | 13 nM
COc1cc(N)c(Cl)cc1C(=O)OCCN1CCC(CNC(=O)CCCCCCCCCCC(=O)NCC2CCN(CCOC(=O)c3cc(Cl)c(N)cc3OC)CC2)CC1 | 21% | 22 nM
COc1cc(N)c(Cl)cc1C(=O)OCCN1CCC(NC(=O)CCCCCCCCCCC(=O)NC2CCN(CCOC(=O)c3cc(Cl)c(N)cc3O)CC2)CC1 | 20% | 16 nM
COc1cc(N)c(Cl)cc1C(=O)OCCN1CCC(CNC(=O)CCCCCC(=O)NCC2CCN(CCOC(=O)c3cc(Cl)c(N)cc3OC)CC2)CC1 | 20% | 26 nM
COc1cc(N)c(Cl)cc1C(=O)OCCN1CCC(C(=O)NCc2cccc(CNC(=O)C3CCN(CCOC(=O)c4cc(Cl)c(N)cc4OC)CC3)c2)CC1 | 16% | 5 nM
COc1cc(N)c(Cl)cc1C(=O)OCCN1CCC(C(=O)NCCCCCCCCCCNC(=O)C2CCN(CCOC(=O)c3cc(Cl)c(N)cc3OC)CC2)CC1 | 8% | 8 nM
COc1cc(N)c(Cl)cc1C(=O)OCCN1CCC(NC(=O)CCCCCCCCCCN)CC1 | 50% | 13 nM
COc1cc(N)c(Cl)cc1C(=O)OCCN1CCC(NC(=O)CCNC(=O)C2CCN(CCOC(=O)c3cc(Cl)c(N)cc3OC)CC2)CC1 | 10% | 24 nM
COc1cc(N)c(Cl)cc1C(=O)OCCN1CCC(NC(=O)CCCCCNC(=O)C2CCN(CCOC(=O)c3cc(Cl)c(N)cc3OC)CC2)CC1 | 46% | 7 nM
COc1cc(N)c(Cl)cc1C(=O)OCCN1CCC(C(=O)NCCCCCNC(=O)C2CCN(CCOC(=O)c3cc(Cl)c(N)cc3OC)CC2)CC1 | 5% | 5 nM
COc1cc(N)c(Cl)cc1C(=O)OCCN1CCC(NC(=O)CCCCCCCCCCC(=O)NC2CCN(Cc3ccccc3)CC2)CC1 | 35% | 14 nM
COc1cc(N)c(Cl)cc1C(=O)OCCN1CCC(NC(=O)CCCCCCCCCCNC(=O)C2CCN(CCOC(=O)c3cc(Cl)c(N)cc3OC)CC2)CC1 | 5% | 20 nM
COc1cc(N)c(Cl)cc1C(=O)OCCN1CCC(C(=O)NCCCOCCOCCOCNC(=O)C2CCN(CCOC(=O)c3cc(Cl)c(N)cc3OC)CC2)CC1 | 0% | 6 nM
COc1cc(N)c(Cl)cc1C(=O)OCCN1CCC(C(=O)NCCOCCNC(=O)C2CCN(CCOC(=O)c3cc(Cl)c(N)cc3OC)CC2)CC1 | 0% | 19 nM
